Legend:
Assay type in all cases: functional
HOP-62 = test: Cytotoxicity against human HOP62 cells assessed as cell growth at 10 uM after 48 hrs by SRB assay relative to control; conditions: HOP-62, 48 h, read-out: Activity
Outline: (§1)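 NCI Developmental Therapeutics Program 60-cell-line screen at a single dose of 10 μM. Cells incubated with compound for 48 h at 37 °C before viability determination.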

NCI-H460 = test: Cytotoxicity against human NCI-H460 cells assessed as cell growth at 10 uM after 48 hrs by SRB assay relative to control; conditions: NCI-H460, 48 h, read-out: Activity; outline: as §1
SR = test: Cytotoxicity against human SR cells assessed as cell growth at 10 uM after 48 hrs by SRB assay relative to control; conditions: read-out: Activity
Outline: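 Single-dose (10 μM) screen run by the NCI Developmental Therapeutics Program on its 60 human cancer cell line panel. Viability was determined after 48 h incubation with the cells at 37 °C.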

OVCAR-4 = test: Cytotoxicity against human OVCAR4 cells assessed as cell growth at 10 uM after 48 hrs by SRB assay relative to control; conditions: OVCAR-4, 48 h, read-out: Activity; outline: as §1
MDA-MB-231 = test: Cytotoxicity against human MDA-MB-231 cells assessed as cell growth at 10 uM after 48 hrs by SRB assay relative to control; conditions: MDA-MB-231, 48 h, read-out: Activity; outline: as §1
HT-29 = test: Cytotoxicity against human HT-29 cells assessed as cell growth at 10 uM after 48 hrs by SRB assay relative to control; conditions: HT-29, 48 h, read-out: Activity; outline: as §1
OVCAR-8 = test: Cytotoxicity against human OVCAR8 cells assessed as cell growth at 10 uM after 48 hrs by SRB assay relative to control; conditions: OVCAR-8, 48 h, read-out: Activity; outline: as §1

`CCCCCCCCCCCCCCCC(=O)O[C@@H]1[C@H](OC(=O)CCCCCCCCCCCCCCC)[C@@H](C(=O)N[C@@H](CCCCN)C(=O)OC)O[C@H]1n1cnc2c(=O)[nH]c(NC(=O)C(C)C)nc21.Cl` was tested, and the growth at 10 µM (HOP-62) was 104%, the growth at 10 µM (NCI-H460) was 101% and the growth at 10 µM (SR) was 9.69%. It also gave a growth at 10 µM (OVCAR-4) of 120%, a growth at 10 µM (MDA-MB-231) of 118% and a growth at 10 µM (HT-29) of 98.2%. The growth at 10 µM (OVCAR-8) was 87%.

From ChEMBL document CHEMBL2434893, “Synthesis, DNA binding and anti-leukemic activity of an aminoacyl nucleolipid” (Bioorg Med Chem Lett, 2013)
